Source: publication PMC7709506 (ESMO Open, 2020)

Assay: Safety and tolerability
Format: in vivo, human
In short: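 Open-label multicentre phase I/IIa trial in adults with advanced or metastatic solid tumours. Part 1 used 3+3 oral capsule escalation at 50–800 mg/day to define DLT and MTD. Part 2 gave tablets. Treatment continued until progression, intolerable AE or study end, with dose decisions by a safety monitoring board. AEs of special interest were monitored. The safety population was all dosed patients, summarised by dose level.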

[1] = 30 patients treated with 400 mg/day

Cn1cc(-c2ccc3c(c2)ncn3-c2cc(NS(=O)(=O)C3CC3)cc(-c3ccc(F)cc3F)c2)cn1 [ODM-203]
Hyperbilirubinaemia [1]: 36.7% | increased blood bilirubin [1]: 50.0% | Alopecia (Grade 3–5, all doses (n=84)): 1 (1.2) n (%) | Arthralgia (Grade 3–5, all doses (n=84)): 2 (2.4) n (%) | Asthenia (Grade 3–5, all doses (n=84)): 2 (2.4) n (%) | Blood bilirubin increased (Grade 3–5, all doses (n=84)): 20 (23.8) n (%) | Conjugated bilirubin increased (Grade 3–5, all doses (n=84)): 0 n (%) | Decreased appetite (Grade 3–5, all doses (n=84)): 0 n (%) | Diarrhoea (Grade 3–5, all doses (n=84)): 5 (6.0) n (%) | Dry mouth (Grade 3–5, all doses (n=84)): 0 n (%) | Dry skin (Grade 3–5, all doses (n=84)): 0 n (%) | Dysgeusia (Grade 3–5, all doses (n=84)): 0 n (%) | Epistaxis (Grade 3–5, all doses (n=84)): 0 n (%) | Fatigue (Grade 3–5, all doses (n=84)): 5 (6.0) n (%) | Hyperbilirubinaemia (Grade 3–5, all doses (n=84)): 16 (19.0) n (%) | Hyperphosphataemia (Grade 3–5, all doses (n=84)): 0 n (%) | Hypertension (Grade 3–5, all doses (n=84)): 3 (3.6) n (%) | Jaundice (Grade 3–5, all doses (n=84)): 2 (2.4) n (%) | Mucosal inflammation (Grade 3–5, all doses (n=84)): 0 n (%) | Myalgia (Grade 3–5, all doses (n=84)): 2 (2.4) n (%) | Nasal dryness (Grade 3–5, all doses (n=84)): 0 n (%) | Nausea (Grade 3–5, all doses (n=84)): 0 n (%) | Onycholysis (Grade 3–5, all doses (n=84)): 1 (1.2) n (%) | Palmar-plantar eryrthodysaestesia (Grade 3–5, all doses (n=84)): 4 (4.8) n (%) | Stomatitis (Grade 3–5, all doses (n=84)): 3 (3.6) n (%) | Vomiting (Grade 3–5, all doses (n=84)): 0 n (%) | Weight decreased (Grade 3–5, all doses (n=84)): 1 (1.2) n (%) | dose reduction due to arthralgia (N=84): 2 patients | dose reduction due to increased blood bilirubin (N=84): 2 patients | dose reduction due to palmar-plantar erythrodysesthesia syndrome (N=84): 3 patients | treatment interruption due to hyperbilirubinaemia (N=84): 8 patients | treatment interruption due to increase in blood bilirubin (N=84): 16 patients | AE leading to death (Total (N=84)): 7 (8.3) n (%) | AE leading to discontinuation (Total (N=84)): 30 (35.7) n (%) | AE leading to dose reduction (Total (N=84)): 9 (10.7) n (%) | AE leading to treatment interruption (Total (N=84)): 61 (72.6) n (%) | Alopecia (Total (N=84)): 26 (31.0) n (%) | Any AE (Total (N=84)): 84 (100) n (%) | Arthralgia (Total (N=84)): 28 (33.3) n (%) | Asthenia (Total (N=84)): 25 (29.8) n (%) | Blood bilirubin increased (Total (N=84)): 36 (42.9) n (%) | Conjugated bilirubin increased (Total (N=84)): 11 (13.1) n (%) | Decreased appetite (Total (N=84)): 25 (29.8) n (%) | Diarrhoea (Total (N=84)): 42 (50.0) n (%) | Dry mouth (Total (N=84)): 29 (34.5) n (%) | Dry skin (Total (N=84)): 10 (11.9) n (%) | Dysgeusia (Total (N=84)): 20 (23.8) n (%) | Epistaxis (Total (N=84)): 28 (33.3) n (%) | Fatigue (Total (N=84)): 23 (27.4) n (%) | Hyperbilirubinaemia (Total (N=84)): 28 (33.3) n (%) | Hyperphosphataemia (Total (N=84)): 20 (23.8) n (%) | Hypertension (Total (N=84)): 14 (16.7) n (%) | Jaundice (Total (N=84)): 27 (32.1) n (%) | Mucosal inflammation (Total (N=84)): 10 (11.9) n (%) | Myalgia (Total (N=84)): 11 (13.1) n (%) | Nasal dryness (Total (N=84)): 13 (15.5) n (%) | Nausea (Total (N=84)): 11 (13.1) n (%) | Onycholysis (Total (N=84)): 11 (13.1) n (%) | Palmar-plantar eryrthodysaestesia (Total (N=84)): 30 (35.7) n (%) | Related AE (Total (N=84)): 82 (97.6) n (%) | Related SAEs (Total (N=84)): 14 (16.7) n (%) | Stomatitis (Total (N=84)): 34 (40.5) n (%) | Vomiting (Total (N=84)): 9 (10.7) n (%) | Weight decreased (Total (N=84)): 19 (22.6) n (%) | patients with at least one AE during treatment (all doses, N=84): 84 patients | AE leading to death (capsule 100 mg (n=1)): 0 n (%) | AE leading to discontinuation (capsule 100 mg (n=1)): 0 n (%) | AE leading to dose reduction (capsule 100 mg (n=1)): 0 n (%) | AE leading to treatment interruption (capsule 100 mg (n=1)): 1 (100) n (%) | Alopecia (capsule 100 mg (n=1)): 0 n (%) | Any AE (capsule 100 mg (n=1)): 1 (100) n (%) | Arthralgia (capsule 100 mg (n=1)): 0 n (%) | Asthenia (capsule 100 mg (n=1)): 0 n (%) | Blood bilirubin increased (capsule 100 mg (n=1)): 0 n (%) | Conjugated bilirubin increased (capsule 100 mg (n=1)): 0 n (%) | Decreased appetite (capsule 100 mg (n=1)): 0 n (%) | Diarrhoea (capsule 100 mg (n=1)): 0 n (%) | Dry mouth (capsule 100 mg (n=1)): 0 n (%) | Dry skin (capsule 100 mg (n=1)): 0 n (%) | Dysgeusia (capsule 100 mg (n=1)): 0 n (%) | Epistaxis (capsule 100 mg (n=1)): 0 n (%) | Fatigue (capsule 100 mg (n=1)): 0 n (%) | Hyperbilirubinaemia (capsule 100 mg (n=1)): 0 n (%) | Hyperphosphataemia (capsule 100 mg (n=1)): 0 n (%) | Hypertension (capsule 100 mg (n=1)): 0 n (%)
